Measurements taken from ChEMBL document CHEMBL4196166 (J Med Chem, 2018).
Activity calls are given as the source filed them. The rule behind the calls is not given here.

Legend:
[1] = biological target: Urokinase-type plasminogen activator (Mus musculus, UniProt P06869); assay: Inhibition of mouse uPA using Z-Gly-Gly-Arg-AMC as substrate after 15 mins by fluorescence assay
Coagulation factor X = Coagulation factor X (Homo sapiens, UniProt P00742); assay: Inhibition of factor 10a (unknown origin) using chromogenic H-D-Ile-L-Pro-L-Arg-p-nitoraniline as substrate by fluorescence assay
[2] = biological target: T1, Urokinase-type plasminogen activator (Homo sapiens, UniProt P00749); assay: Inhibition of human kidney uPA using chromogenic H-D-Ile-L-Pro-L-Arg-p-nitoraniline as substrate by fluorescence assay
Procedure, shortened: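 Enzyme was uPA from human kidney cells at 10 nM final. […] Absorbance change at 405 nm gave initial rates. IC50 from a sigmoidal fit of % residual activity vs log concentration.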

Rattus norvegicus [3] = assay: Antikaliuretic effect in Sprague-Dawley rat assessed as decrease in acetazolamide-induced K+ excretion at 1.5 mg/kg, iv measured after 6 hrs post dose relative to acetazolamide-treated control; assay type: ADME, organism-based; set-up: scale not given: the % may be the effect or the level left; conditions: in vivo
Procedure, shortened: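 Male 21-week-old Sprague-Dawley rats, 8 per group. Given 25 mg/kg acetazolamide ip (0.9% saline), then 1.5 mg/kg compound iv (50 mM acetate buffer pH 5.5/5% DMSO, plus 0.5% Tween-80 for some analogs). Vehicle-only group included. Total urine collected in metabolic cages over 6 h. Urine Na+ and K+ measured on a biochemistry analyzer; compared with acetazolamide controls.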

MDA-MB-231 = assay: Cytotoxicity against human MDA-MB-231 cells assessed as reduction in cell viability after 48 hrs by CellTiter 96 Aqueous One solution cell proliferation assay; assay type: functional, cell-based; conditions: MDA-MB-231, 48 h
Procedure, shortened: (§1)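 Cells grown in DMEM high glucose with 10% heat-inactivated FCS, seeded at 5000/well and left 18 h. Compounds added at 1 nM–100 µM final (0.2% vehicle), n = 4 wells per concentration, with colour blanks. After 48 h, MTS reagent added for 2 h and A490 read. IC50 from a variable-slope sigmoidal fit.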

[4] = biological target: Vitamin K-dependent protein C (Homo sapiens, UniProt P04070); assay: Inhibition of activated protein C (unknown origin) using chromogenic L-pyroGlu-L-Pro-L-Arg-p-nitroaniline as substrate by fluorescence assay
Rattus norvegicus [5] = assay: Diuretic effect in Sprague-Dawley rat assessed as increase in acetazolamide-induced urine volume at 1.5 mg/kg, iv measured after 6 hrs post dose relative to acetazolamide-treated control; assay type: ADME, organism-based; conditions: in vivo
Procedure, shortened: (§2)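 Male 21-week-old Sprague-Dawley rats, 8 per group. One ip injection of 25 mg/kg acetazolamide (25 mg/mL in 0.9% saline, 1 mL/kg) or vehicle, then one iv injection of 1.5 mg/kg compound (1.5 mg/mL, 1 mL/kg) in 50 mM acetate buffer pH 5.5/5% DMSO, with 0.5% Tween-80 for some compounds. Total urine collected in metabolic cages over 6 h. Urine Na+ and K+ measured on a biochemistry analyzer. Mean ± SEM reported.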

Coagulation factor XI = Coagulation factor XI (Homo sapiens, UniProt P03951); assay: Inhibition of factor 11a (unknown origin) using chromogenic L-pyroGlu-L-Pro-L-Arg-p-nitroaniline as substrate by […]
HepG2 = assay: Cytotoxicity against human HepG2 cells assessed as reduction in cell viability after 48 hrs by CellTiter 96 Aqueous One solution cell proliferation assay; assay type: functional, cell-based; conditions: HepG2, 48 h; procedure, shortened: as §1
Rattus norvegicus [6] = assay: Antikaliuretic effect in Sprague-Dawley rat assessed as increase in acetazolamide-induced Na+ excretion at 1.5 mg/kg, iv measured after 6 hrs post dose relative to acetazolamide-treated control; assay type: ADME, organism-based; conditions: in vivo; procedure, shortened: as §2
Plasminogen = Plasminogen (Homo sapiens, UniProt P00747); assay: Inhibition of plasmin (unknown origin) using chromogenic H-D-Ile-L-Pro-L-Arg-p-nitoraniline as substrate by […]
[7] = biological target: Tissue-type plasminogen activator (Homo sapiens, UniProt P00750); assay: Inhibition of tPA (unknown origin) using chromogenic H-D-Ile-L-Pro-L-Arg-p-nitoraniline as substrate by […]
ASPC1 = assay: Antimetastatic activity against human AsPC1 cells xenografted in BALB/c nu/nu mouse co-implanted with human PSC assessed as reduction in metastasis lesions in liver at 10 mg/kg/day, ip measured after 28 days post first dose by microscopic analysis; assay type: functional, organism-based
Procedure, shortened: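 Female athymic BALB/c nu/nu mice, 6–8 weeks old. 1×10^6 AsPC-1 and 1×10^6 human pancreatic stellate cells in 50 µL PBS injected into the pancreatic tail. Treatment randomized on day 7 (n = 4/group) for 4 weeks: 10 mg/kg/day ip in 50 mM sodium acetate pH 5.5/10% DMSO/1% Kolliphor HS-15, or gemcitabine 75 mg/kg by oral gavage twice weekly, or vehicle. At kill, liver scored for visible macrometastases, fixed in formalin, and 4 µm sections stained with H&E. Chi-square test.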

[8] = biological target: T1, Urokinase-type plasminogen activator; assay: Inhibition of human kidney uPA using Z-Gly-Gly-Arg-AMC as substrate measured over 15 mins by fluorescence assay
Trypsin = Trypsin (Homo sapiens, UniProt P07477+P07478+P35030); assay: Inhibition of trypsin (unknown origin) at 10 nM to 33.3 uM after 30 mins by gel-based ABPP assay; assay type: protein assay
Prothrombin = Prothrombin (Homo sapiens, UniProt P00734); assay: Inhibition of thrombin (unknown origin) using chromogenic H-D-Ile-L-Pro-L-Arg-p-nitoraniline as substrate by […]
Plasma kallikrein = Plasma kallikrein (Homo sapiens, UniProt P03952); assay: Inhibition of human plasma kallikrein using chromogenic L-pyroGlu-L-Pro-L-Arg-p-nitroaniline as substrate by fluorescence assay
HEK293 = assay: Cytotoxicity against HEK293 cells assessed as reduction in cell viability after 48 hrs by CellTiter 96 Aqueous One solution cell proliferation assay; assay type: cell-based; conditions: Homo sapiens, HEK293, 48 h; procedure, shortened: as §1
HT-1080 = assay: Cytotoxicity against human HT1080 cells assessed as reduction in cell viability after 48 hrs by CellTiter 96 Aqueous One solution cell proliferation assay; assay type: functional, cell-based; conditions: HT-1080, 48 h; procedure, shortened: as §1

Plasminogen, sequence (P00747 97-580 limits assumed): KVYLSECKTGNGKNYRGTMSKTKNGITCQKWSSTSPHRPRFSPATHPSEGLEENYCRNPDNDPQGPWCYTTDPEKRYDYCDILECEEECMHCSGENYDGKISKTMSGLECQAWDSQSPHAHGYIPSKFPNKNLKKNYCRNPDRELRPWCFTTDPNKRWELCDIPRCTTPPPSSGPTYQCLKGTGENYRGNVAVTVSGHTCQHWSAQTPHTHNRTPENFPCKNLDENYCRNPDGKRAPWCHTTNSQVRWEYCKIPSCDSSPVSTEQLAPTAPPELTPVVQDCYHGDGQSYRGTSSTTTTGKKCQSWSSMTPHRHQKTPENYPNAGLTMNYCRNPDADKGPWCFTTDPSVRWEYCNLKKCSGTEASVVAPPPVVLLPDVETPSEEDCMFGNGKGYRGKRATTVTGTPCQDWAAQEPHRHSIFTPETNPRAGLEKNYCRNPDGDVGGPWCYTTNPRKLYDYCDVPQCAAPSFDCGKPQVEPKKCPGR
Plasminogen, sequence (P00747 581-810 limits assumed): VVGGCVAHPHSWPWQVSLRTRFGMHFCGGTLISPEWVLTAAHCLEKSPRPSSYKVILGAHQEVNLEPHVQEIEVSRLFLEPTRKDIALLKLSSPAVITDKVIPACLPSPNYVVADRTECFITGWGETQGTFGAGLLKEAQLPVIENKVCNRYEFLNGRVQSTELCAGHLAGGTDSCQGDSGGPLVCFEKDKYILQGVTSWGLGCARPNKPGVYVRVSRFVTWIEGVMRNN
Vitamin K-dependent protein C, sequence (P04070 43-197 limits assumed): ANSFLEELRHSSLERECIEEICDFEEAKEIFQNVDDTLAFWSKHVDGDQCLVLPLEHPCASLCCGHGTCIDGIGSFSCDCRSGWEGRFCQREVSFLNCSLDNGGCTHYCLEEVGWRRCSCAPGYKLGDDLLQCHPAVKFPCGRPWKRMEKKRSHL
Vitamin K-dependent protein C, sequence (P04070 212-461 limits assumed): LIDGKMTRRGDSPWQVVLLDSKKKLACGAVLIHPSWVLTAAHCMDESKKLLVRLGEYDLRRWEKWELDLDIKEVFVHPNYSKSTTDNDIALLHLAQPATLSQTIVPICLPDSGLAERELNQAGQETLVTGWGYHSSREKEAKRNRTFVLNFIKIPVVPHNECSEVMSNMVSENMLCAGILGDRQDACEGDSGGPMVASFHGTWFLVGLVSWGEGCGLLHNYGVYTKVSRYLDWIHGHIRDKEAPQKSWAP
Plasma kallikrein, sequence (P03952 20-390 limits assumed): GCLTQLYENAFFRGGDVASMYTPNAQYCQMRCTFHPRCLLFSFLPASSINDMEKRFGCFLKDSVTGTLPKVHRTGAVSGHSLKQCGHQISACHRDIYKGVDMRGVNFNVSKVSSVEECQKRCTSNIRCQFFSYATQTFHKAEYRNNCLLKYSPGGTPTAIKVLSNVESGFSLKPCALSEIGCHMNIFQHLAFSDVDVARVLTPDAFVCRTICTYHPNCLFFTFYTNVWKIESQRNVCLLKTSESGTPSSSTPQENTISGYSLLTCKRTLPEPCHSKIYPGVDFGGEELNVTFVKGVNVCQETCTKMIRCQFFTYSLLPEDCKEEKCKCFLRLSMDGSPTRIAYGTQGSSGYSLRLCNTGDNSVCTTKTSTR
Plasma kallikrein, sequence (P03952 391-638 limits assumed): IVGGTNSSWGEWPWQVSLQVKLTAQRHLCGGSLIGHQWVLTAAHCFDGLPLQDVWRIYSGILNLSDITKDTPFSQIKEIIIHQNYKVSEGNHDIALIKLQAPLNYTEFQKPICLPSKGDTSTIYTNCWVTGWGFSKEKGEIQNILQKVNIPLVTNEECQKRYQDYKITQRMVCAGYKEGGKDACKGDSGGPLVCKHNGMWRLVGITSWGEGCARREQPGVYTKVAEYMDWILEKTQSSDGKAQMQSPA
Tissue-type plasminogen activator, sequence (P00750 whole entry): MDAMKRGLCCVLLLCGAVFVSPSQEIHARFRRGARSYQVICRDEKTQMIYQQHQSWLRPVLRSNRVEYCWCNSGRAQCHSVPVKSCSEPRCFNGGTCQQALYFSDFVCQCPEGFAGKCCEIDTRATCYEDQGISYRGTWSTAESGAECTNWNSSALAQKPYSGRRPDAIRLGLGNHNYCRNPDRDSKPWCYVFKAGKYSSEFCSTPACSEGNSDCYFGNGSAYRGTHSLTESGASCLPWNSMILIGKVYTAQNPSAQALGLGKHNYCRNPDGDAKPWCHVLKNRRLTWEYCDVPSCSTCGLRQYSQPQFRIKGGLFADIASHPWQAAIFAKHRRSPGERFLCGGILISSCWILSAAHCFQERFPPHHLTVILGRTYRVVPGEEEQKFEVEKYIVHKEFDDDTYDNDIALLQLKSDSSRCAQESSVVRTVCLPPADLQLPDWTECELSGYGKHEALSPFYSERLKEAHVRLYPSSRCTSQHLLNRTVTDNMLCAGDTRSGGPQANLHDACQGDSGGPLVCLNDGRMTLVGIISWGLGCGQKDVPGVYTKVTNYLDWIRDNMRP
Coagulation factor X, sequence (P00742 41-179 limits assumed): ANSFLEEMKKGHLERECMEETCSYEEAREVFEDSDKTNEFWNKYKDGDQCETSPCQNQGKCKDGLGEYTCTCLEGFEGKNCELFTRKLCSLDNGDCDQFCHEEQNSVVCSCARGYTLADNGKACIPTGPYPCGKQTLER
Coagulation factor X, sequence (P00742 235-488 limits assumed): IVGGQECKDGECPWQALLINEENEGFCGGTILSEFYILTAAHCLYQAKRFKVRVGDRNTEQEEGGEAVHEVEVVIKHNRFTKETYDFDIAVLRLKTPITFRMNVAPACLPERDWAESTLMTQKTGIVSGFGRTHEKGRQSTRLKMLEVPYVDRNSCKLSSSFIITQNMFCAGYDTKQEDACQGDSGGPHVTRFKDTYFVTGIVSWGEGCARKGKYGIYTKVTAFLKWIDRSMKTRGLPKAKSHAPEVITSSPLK
Coagulation factor XI, sequence (P03951 19-387 limits assumed): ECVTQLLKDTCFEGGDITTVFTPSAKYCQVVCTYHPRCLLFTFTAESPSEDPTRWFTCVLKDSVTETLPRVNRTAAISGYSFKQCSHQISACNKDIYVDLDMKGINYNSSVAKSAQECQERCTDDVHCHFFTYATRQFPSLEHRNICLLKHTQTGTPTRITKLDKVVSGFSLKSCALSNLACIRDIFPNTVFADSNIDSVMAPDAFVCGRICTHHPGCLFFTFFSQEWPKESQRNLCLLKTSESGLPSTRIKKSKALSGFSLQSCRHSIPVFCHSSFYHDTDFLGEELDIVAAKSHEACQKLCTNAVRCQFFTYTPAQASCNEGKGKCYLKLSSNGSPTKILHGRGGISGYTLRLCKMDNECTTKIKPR
Coagulation factor XI, sequence (P03951 388-625 limits assumed): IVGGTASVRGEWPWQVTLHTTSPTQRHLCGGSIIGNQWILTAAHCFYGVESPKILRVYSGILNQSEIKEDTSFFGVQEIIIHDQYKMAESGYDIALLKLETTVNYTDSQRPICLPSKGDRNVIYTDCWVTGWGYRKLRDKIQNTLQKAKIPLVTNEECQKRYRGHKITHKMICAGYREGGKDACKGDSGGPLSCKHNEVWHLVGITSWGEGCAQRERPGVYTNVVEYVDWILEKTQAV
Urokinase-type plasminogen activator (Mus musculus, UniProt P06869), sequence (P06869 21-178 limits assumed): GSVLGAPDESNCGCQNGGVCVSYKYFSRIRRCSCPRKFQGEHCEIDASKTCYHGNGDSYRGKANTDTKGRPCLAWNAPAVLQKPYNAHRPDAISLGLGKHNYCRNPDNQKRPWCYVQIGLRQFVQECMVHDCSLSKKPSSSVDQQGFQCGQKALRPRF
Urokinase-type plasminogen activator (Mus musculus, UniProt P06869), sequence (P06869 180-433 limits assumed): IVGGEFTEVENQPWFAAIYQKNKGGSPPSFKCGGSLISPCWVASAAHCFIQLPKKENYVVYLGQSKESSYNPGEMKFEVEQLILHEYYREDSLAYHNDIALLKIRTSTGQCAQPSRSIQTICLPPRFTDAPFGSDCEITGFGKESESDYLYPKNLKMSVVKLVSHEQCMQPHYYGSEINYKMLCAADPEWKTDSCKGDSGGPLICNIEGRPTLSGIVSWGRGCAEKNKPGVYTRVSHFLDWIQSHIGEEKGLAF

Structure (SMILES)	Ki [1] [µM]	IC50 (Coagulation factor X) [µM]	IC50 [2] [µM]	Activity (Rattus norvegicus [3])	IC50 (MDA-MB-231) [µM]	IC50 [4] [µM]	Activity (Rattus norvegicus [5])	IC50 (Coagulation factor XI) [µM]	IC50 (HepG2) [µM]	Activity (Rattus norvegicus [6])	IC50 (Plasminogen) [µM]	IC50 [7] [µM]	Activity (ASPC1)	Ki [8] [µM]	inhibition (Trypsin)	IC50 (Prothrombin) [µM]	IC50 (Plasma kallikrein) [µM]	IC50 (HEK293) [µM]	IC50 (HT-1080) [µM]
COc1ncc(-c2nc(C(=O)NC(=N)N)c(N)nc2N2CCCCCC2)cn1	1.61	> 50	0.039	24%	> 100	> 50	Non-Toxic	> 50	57.3	Non-Toxic	> 20	> 20	Active	0.053	Active	> 20	> 50	74.9	44.8
N=C(N)NC(=O)c1nc(Cl)c(N2CCCCCC2)nc1N [N,N-HEXAMETHYLENEAMILORIDE]	9.31	> 50	2.4	24%	27.3	> 50	Non-Toxic	> 50	20.2	Non-Toxic	> 10	> 10	–	1.36	–	> 10	> 50	2.8	6.6
N=C(N)NC(=O)c1nc(-c2cc3ccccc3o2)c(N2CCCCCC2)nc1N	1.8	> 50	0.53	Non-Toxic	–	> 50	Non-Toxic	31	12.7	Non-Toxic	> 10	> 10	Active	0.183	Active	> 10	11.3	3.1	4.6
